Results from ChEMBL document CHEMBL3102760, “Novel PARP-1 inhibitors based on a 2-propanoyl-3H-quinazolin-4-one scaffold” (Bioorg Med Chem Lett, 2014).

Assays:
[1] = target: T1, Poly [ADP-ribose] polymerase 1 (Homo sapiens, UniProt P09874); test: Inhibition of GST-tagged recombinant human PARP-1 expressed in Escherichia coli after 30 mins by fluorescence-based assay
[2] = Growth inhibition of human MDA-MB-436 cells after 7 days by SRB assay; conditions: MDA-MB-436, 7 days
[3] = target: T1, Poly [ADP-ribose] polymerase 1; test: Inhibition of PARP-1-mediated PARylation in H2O2-induced human HeLa cells preincubated for 3 hrs followed by H2O2 addition measured after 5 mins by Draq5 staining-based fluorescence assay; format: cell-based
Outline: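 HeLa cell PARylation assay; EC50 values are the mean of two experiments.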

[4] = Activity at P-gp (unknown origin); format: ADME; conditions: human
[5] = Ratio of drug level in blood to plasma (unknown origin) after 60 mins; format: ADME; conditions: blood and plasma
[6] = Metabolic stability in human plasma assessed as compound recovery after 2 hrs; format: ADME, cell-free; conditions: read-out: Drug recovery
Mus musculus [7] = test: Toxicity in SCID beige mouse xenografted with human MX1 cells assessed as lethality at 200 mg/kg, ip administered qd for 5 days per week up to 3 weeks; format: organism-based; parameters: dose 200 mg/kg, route intraperitoneal; conditions: in vivo
Outline: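 Athymic SCID beige mice carrying MX1 breast carcinoma xenografts (BRCA1 deletion, BRCA2 mutation), 8 per group. Treatment began 7 days after tumour cell injection: ip at 200 mg/kg in 10 mL/kg, once daily 5 days/week for 3 weeks, with a vehicle-treated control group. Lethality was scored as deaths per group. Body-weight loss % was recorded alongside, and tumour volume was measured at day +38.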

[8] = Efflux ratio of permeability in human Caco2 cells; format: ADME, cell-based; conditions: Caco-2
Outline: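 Bidirectional Caco-2 cell monolayer permeability assay; the efflux ratio was derived from the two transport directions.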

[9] = Half life in human hepatocytes; format: ADME, cell-based, Hepatocyte
Mus musculus [10] = test: Toxicity in SCID beige mouse xenografted with human MX1 cells assessed as body weight loss at 200 mg/kg, ip administered qd for 5 days per week up to 3 weeks relative to control; format: organism-based; parameters: dose 200 mg/kg, route intraperitoneal; conditions: in vivo
Outline: (§1)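 MX1 breast carcinoma cells were xenografted into athymic SCID beige mice, with dosing starting 7 days after tumor injection. Compound was given intraperitoneally at 200 mg/10 mL/kg, schedule qdx5/wx3w, versus a vehicle group; 8 mice per group. Tumor volume and body weight loss were read at day +38. Tumor volume was compared with the vehicle group by Mann-Whitney test.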

MX1 = test: Antitumor activity against human MX1 cells xenografted in SCID beige mouse assessed as tumor volume inhibition at 200 mg/kg, ip administered qd for 5 days per week up to 3 weeks relative to control; format: functional; parameters: scale not given: the % may be the effect or the level left; conditions: route intraperitoneal; outline: as §1

T1 sequence (P09874 whole entry): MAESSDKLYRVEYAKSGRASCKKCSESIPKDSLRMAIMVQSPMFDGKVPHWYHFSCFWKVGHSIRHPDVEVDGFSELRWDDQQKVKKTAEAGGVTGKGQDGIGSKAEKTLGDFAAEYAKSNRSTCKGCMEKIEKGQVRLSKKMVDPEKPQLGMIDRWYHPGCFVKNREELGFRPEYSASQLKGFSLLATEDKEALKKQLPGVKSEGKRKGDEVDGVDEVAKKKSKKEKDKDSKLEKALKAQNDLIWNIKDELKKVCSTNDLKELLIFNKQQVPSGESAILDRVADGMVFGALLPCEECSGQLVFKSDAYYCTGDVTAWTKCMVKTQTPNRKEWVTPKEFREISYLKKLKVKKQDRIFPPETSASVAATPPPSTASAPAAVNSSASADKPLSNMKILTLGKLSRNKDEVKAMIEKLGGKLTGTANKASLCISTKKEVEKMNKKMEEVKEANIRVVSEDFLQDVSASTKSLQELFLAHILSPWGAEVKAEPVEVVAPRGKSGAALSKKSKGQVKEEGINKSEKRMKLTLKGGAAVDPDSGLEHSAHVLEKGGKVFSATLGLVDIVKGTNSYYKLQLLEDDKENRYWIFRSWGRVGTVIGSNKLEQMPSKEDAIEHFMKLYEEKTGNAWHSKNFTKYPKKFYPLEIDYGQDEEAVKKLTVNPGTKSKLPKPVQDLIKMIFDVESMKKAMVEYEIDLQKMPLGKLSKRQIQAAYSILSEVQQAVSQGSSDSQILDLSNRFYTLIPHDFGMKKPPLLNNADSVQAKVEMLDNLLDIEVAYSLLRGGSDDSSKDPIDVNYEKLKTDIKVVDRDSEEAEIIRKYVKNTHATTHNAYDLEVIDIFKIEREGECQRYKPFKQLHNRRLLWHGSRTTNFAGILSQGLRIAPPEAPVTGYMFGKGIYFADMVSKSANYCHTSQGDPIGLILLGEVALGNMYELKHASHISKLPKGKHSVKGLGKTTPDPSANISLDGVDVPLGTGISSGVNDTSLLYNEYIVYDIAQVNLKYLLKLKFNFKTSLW

Compound | IC50 [1] [nM] | also measured
Cc1oc(C(N)=O)cc1COc1ccccc1C(N)=O | 1660 | 
CN(C)CC(C)(C)CN/C=C1/C(=O)NC(=O)c2ccccc21 | 87.4 | 
O=C(CCc1nc2ccccc2c(=O)[nH]1)N1CCN(C(=O)c2cccs2)CC1 | 9.8 | Activity [4]: Not Active; blood plasma ratio at 1 h [5]: 0.4; remaining at 2 h [6]: 50%; Activity (Mus musculus [7]): Non-toxic; efflux ratio [8]: 5.8; half-life [9]: 584 min; Activity (Mus musculus [10]): 10%; IC50 [2]: 17.3 µM; Activity (MX1): 47%; EC50 [3]: 256 nM
CC(=O)c1ccc(NC(=O)CCn2c(=O)[nH]c(=O)c3ccccc32)cc1 | 87.6 | 
O=C1NC(=O)c2ccccc2/C1=C\Nc1ccccc1N1CCCCC1 | 1210 | 
O=C1NC(=O)c2ccccc2/C1=C\c1ccc(F)cc1 | 2540 | 
O=C1CN(C(=O)CSc2nc3ccccc3c(=O)[nH]2)c2ccccc2N1 | 540 | 
NC(=O)c1ccc(NC(=O)CCn2c(=O)[nH]c(=O)c3ccccc32)cc1 | 130 | 
CC(=O)Nc1ccc(NC(=O)CCn2c(=O)[nH]c(=O)c3ccccc32)cc1 | 760 | 
NS(=O)(=O)Nc1ccc(NC(=O)CCn2c(=O)[nH]c(=O)c3ccccc32)cc1 | 410 | 
O=C(CCn1c(=O)[nH]c(=O)c2ccccc21)Nc1ccccc1F | 1520 | 
Cc1ccc(NC(=O)CCn2c(=O)[nH]c(=O)c3ccccc32)c(O)c1 | 350 | 
Cc1ccc(NS(=O)(=O)c2ccc(NC(=O)Cn3c(=O)[nH]c(=O)c4ccccc43)cc2C)c(C)c1 | 1280 | 
CC(NC(=O)Cc1n[nH]c(=O)c2ccccc12)c1ccc2c(c1)CCCC2 (stereo not drawn) | 1860 | 
O=C(Cc1n[nH]c(=O)c2ccccc12)NCCc1ccc2c(c1)OCCO2 | 280 | 
O=C(Cc1n[nH]c(=O)c2ccccc12)NCc1ccc(S(=O)(=O)N2CCOCC2)cc1 | 600 | 
O=C(CN1CCN(C(=O)Cc2n[nH]c(=O)c3ccccc23)CC1)Nc1cccc(F)c1 | 1100 | 
CCN(CC(=O)Cc1c(F)cccc1F)C(=O)Cc1n[nH]c(=O)c2ccccc12 | 600 | 
NC(=O)c1ccc(COc2ccccc2C(N)=O)cc1 | 820 | 
CC(NC(=O)COc1ccccc1C(N)=O)c1ccccc1 (stereo not drawn) | 820 | 
NC(=O)c1ccccc1OCC(=O)N1CC(=O)Nc2cc(C(F)(F)F)ccc21 | 1060 | 
CC(C)NS(=O)(=O)c1ccc(NC(=O)Cc2n[nH]c(=O)c3ccccc23)cc1 | 690 | 
Cn1nnc2c(C(N)=O)ncn2c1=O [TEMOZOLOMIDE] |  | IC50 [2]: 120 µM

Further lines, with some results ahead:

IC50 [1] [nM] | Compound | also measured
270 | NC(=O)C1CCN(C(=O)CCc2nc(O)c3ccccc3n2)CC1 | 
42.9 | NC(=O)c1ccccc1OCC(=O)N1CCc2ccccc2C1 | 
1030 | Cc1ccc2c(c1)CCCN2C(=O)CCc1nc2ccccc2c(=O)[nH]1 | 
28.5 | O=C(CCc1nc2ccccc2c(=O)[nH]1)N1CCN(C(=O)c2ccco2)CC1 | 
67.1 | O=C(CCc1nc2ccccc2c(=O)[nH]1)N1CCN(C(=O)C2CC2)CC1 | IC50 [2]: 51.1 µM; EC50 [3]: 707 nM
110 | O=C(CCc1nc2ccccc2c(=O)[nH]1)N1CCN(C(=O)C2CCCC2)CC1 | 
130 | O=C(CCc1nc2ccccc2c(=O)[nH]1)N1CCN(C(=O)C2CCCO2)CC1 (stereo not drawn) | 
29.5 | O=C(CCc1nc2ccccc2c(=O)[nH]1)N1CCN(C(=O)c2ccc[nH]2)CC1 | IC50 [2]: 18.1 µM; EC50 [3]: 865 nM
130 | Cc1c(C(=O)N2CCN(C(=O)CCc3nc4ccccc4c(=O)[nH]3)CC2)oc2ccccc12 | 
56.1 | O=C(CCc1nc2ccccc2c(=O)[nH]1)N1CCN(C(=O)c2ccc(F)cc2)CC1 | Activity [4]: Not Active; blood plasma ratio at 1 h [5]: 0.4; remaining at 2 h [6]: 57%; efflux ratio [8]: 6; half-life [9]: 618 min; IC50 [2]: 19.5 µM; EC50 [3]: 467 nM
300 | C=CCOC(=O)N1CCCC(C(=O)N2CCN(C(=O)CCc3nc4ccccc4c(=O)[nH]3)CC2)C1 (stereo not drawn) | 
31.9 | O=C(CCc1nc2ccccc2c(=O)[nH]1)N1CCN(C(=O)C2CCCNC2)CC1 (stereo not drawn) | 
220 | C=CCN1CCCC(C(=O)N2CCN(C(=O)CCc3nc4ccccc4c(=O)[nH]3)CC2)C1 (stereo not drawn) | 
49.8 | O=C(Cc1n[nH]c(=O)c2ccccc12)NCc1ccc(N2CCOCC2)nc1 | 
190 | O=C1CN(C(=O)CCc2nc3ccccc3c(=O)[nH]2)CCN1 | 
4700 | NC(=O)c1ccc(NC(=O)CCCc2nc3ccccc3c(=O)[nH]2)cc1 | 
260 | O=C(c1n[nH]c(=O)c2ccccc12)N1CCN(/C=C/c2ccccc2)CC1 | 
1960 | O=C(Cc1n[nH]c(=O)c2ccccc12)NCC(c1ccccc1Cl)N1CCCC1 (stereo not drawn) | 
280 | CC(=O)c1ccc(N2CCN(C(=O)COc3ccccc3C(N)=O)CC2)c(F)c1 | 
